ChEMBL document CHEMBL1667819, “Aminopyridinecarboxamide-based inhaled IKK-2 inhibitors for asthma and COPD: Structure-activity relationship” (Bioorg Med Chem, 2011)

Tests used:
PBMC = experiment: Inhibition of LPS-stimulated TNFalpha release in human PBMC; assay type: functional, cell-based
Outline: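 PBMC were Ficoll-isolated from heparinized blood of healthy donors and plated at 2.5 × 10⁵ cells/well in RPMI 1640 with 5% FBS and penicillin–streptomycin. Cells were preincubated with compound for 1 h, then stimulated with LPS (20 ng/ml) for 16 h. Supernatant TNFα was measured by ELISA, and IC50 is the mean of ≥3 experiments.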

[1] = biological target: T1, Inhibitor of nuclear factor kappa-B kinase subunit beta (Homo sapiens) (UniProt O14920); experiment: Binding affinity to human recombinant IKK2 assessed as half life
T1 sequence (whole entry): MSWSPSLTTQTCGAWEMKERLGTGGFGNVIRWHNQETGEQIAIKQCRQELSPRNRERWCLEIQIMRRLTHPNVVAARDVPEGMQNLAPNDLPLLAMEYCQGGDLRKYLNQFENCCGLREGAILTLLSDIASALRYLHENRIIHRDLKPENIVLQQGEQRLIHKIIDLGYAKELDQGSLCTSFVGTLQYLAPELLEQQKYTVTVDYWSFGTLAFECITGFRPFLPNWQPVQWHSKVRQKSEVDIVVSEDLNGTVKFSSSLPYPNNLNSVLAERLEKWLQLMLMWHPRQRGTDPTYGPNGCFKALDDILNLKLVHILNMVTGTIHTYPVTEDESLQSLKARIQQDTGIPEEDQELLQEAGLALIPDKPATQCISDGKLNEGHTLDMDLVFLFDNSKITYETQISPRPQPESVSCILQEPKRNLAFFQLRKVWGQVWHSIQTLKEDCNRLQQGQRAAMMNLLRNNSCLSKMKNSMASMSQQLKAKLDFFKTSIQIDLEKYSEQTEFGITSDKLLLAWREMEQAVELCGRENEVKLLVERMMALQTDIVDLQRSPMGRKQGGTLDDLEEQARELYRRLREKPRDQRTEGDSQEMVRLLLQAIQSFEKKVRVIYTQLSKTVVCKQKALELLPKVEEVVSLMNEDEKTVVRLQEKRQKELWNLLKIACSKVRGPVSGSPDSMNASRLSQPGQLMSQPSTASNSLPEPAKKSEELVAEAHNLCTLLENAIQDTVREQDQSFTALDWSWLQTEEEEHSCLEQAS

[2] = Half life in human liver microsomes
[3] = biological target: Voltage-gated inwardly rectifying potassium channel KCNH2 (Homo sapiens, UniProt Q12809); experiment: Displacement of dofetilide from human ERG transfected in HEK293 cells by fluorescence polarization assay
Sequence of Voltage-gated inwardly rectifying potassium channel KCNH2 (Q12809 whole entry): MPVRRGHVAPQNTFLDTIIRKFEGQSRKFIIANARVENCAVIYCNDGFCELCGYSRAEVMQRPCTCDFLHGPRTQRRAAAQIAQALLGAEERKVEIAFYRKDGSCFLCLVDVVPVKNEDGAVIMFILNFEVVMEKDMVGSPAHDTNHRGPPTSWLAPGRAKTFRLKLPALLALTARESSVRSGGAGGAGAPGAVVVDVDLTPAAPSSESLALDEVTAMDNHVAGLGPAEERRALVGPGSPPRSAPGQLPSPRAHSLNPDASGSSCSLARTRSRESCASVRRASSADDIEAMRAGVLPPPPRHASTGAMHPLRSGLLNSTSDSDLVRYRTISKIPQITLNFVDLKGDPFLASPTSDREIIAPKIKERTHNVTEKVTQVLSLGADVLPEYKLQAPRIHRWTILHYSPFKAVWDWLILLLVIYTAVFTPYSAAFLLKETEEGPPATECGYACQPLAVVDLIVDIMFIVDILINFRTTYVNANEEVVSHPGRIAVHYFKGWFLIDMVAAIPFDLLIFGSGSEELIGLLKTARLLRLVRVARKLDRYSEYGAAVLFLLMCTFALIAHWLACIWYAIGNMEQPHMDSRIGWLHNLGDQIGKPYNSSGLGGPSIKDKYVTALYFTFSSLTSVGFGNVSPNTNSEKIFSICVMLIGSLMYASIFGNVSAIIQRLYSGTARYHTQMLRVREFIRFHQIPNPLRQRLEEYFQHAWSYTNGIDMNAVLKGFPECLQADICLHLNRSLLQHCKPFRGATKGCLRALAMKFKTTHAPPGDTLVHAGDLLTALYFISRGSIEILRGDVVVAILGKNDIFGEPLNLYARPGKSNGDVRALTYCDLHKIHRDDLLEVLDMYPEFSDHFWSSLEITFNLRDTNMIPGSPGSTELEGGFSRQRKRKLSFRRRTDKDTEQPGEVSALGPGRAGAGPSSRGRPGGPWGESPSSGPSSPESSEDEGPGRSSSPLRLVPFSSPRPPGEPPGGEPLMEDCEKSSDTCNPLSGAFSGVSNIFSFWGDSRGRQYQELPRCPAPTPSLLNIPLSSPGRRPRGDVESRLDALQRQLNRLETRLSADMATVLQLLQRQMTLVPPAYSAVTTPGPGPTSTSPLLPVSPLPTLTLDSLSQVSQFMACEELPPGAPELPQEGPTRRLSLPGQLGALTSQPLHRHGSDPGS
Outline: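 Competition binding used membranes from HEK-293 cells transfected with hERG. Test compound competed with Cy3B-tagged N-desmethyl dofetilide for channel binding, with fluorescence polarization read-out. Values are given as % of effect.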

[4] = biological target: T2, Inhibitor of nuclear factor kappa-B kinase subunit beta (Homo sapiens, UniProt O14920); experiment: Inhibition of human recombinant IKK2
T2 sequence (O14920 whole entry): T1 sequence (whole entry)

[5] = biological target: T1, Inhibitor of nuclear factor kappa-B kinase subunit beta (Homo sapiens); experiment: Binding affinity to human IKK2 in PBMC assessed as half life by cell-based assay
Outline: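 Cryopreserved PBMC were thawed and plated, then exposed to compound for 1 h. Compound was removed by four spin-and-aspirate washes, and an unwashed plate served as control. Loss of inhibition after washout gave the cellular half-life.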

T1/2 [1] [h] | half-life ([2]; liver microsomes) [h] | IC50 [4] [nM] | T1/2 [5] [h] | half-life ([2]; microsomes) [h] | Structure (SMILES) | IC50 (PBMC) [nM] | inhibition (INH) [3] [%]
4 | 0.283 | 3 |  |  | Cn1cc(CN2CCN(c3cc(C(=O)Nc4ccc5c(c4)-c4c(c(C(N)=O)nn4-c4ccc(F)cc4)CC5)c(Cl)cn3)CC2)cn1 | 11 | 91
8 |  | 2.8 |  |  | Cc1c(CN2CCN(c3cc(C(=O)Nc4ccc5c(c4)-c4c(c(C(N)=O)nn4-c4ccc(F)cc4)CC5)c(Cl)cn3)CC2)cnn1C | 67 | 
8 |  | 4.3 |  |  | Cc1nn(C)cc1CN1CCN(c2cc(C(=O)Nc3ccc4c(c3)-c3c(c(C(N)=O)nn3-c3ccc(F)cc3)CC4)c(Cl)cn2)CC1 | 118 | 
 |  | 10 |  |  | CN1CCN(c2cc(C(=O)Nc3ccc4c(c3)-c3c(c(C(N)=O)nn3-c3ccc(F)c(F)c3)CC4)c(Cl)cn2)CC1 | 65 | 
 |  | 14 |  |  | Cc1ccc(-n2nc(C(N)=O)c3c2-c2cc(NC(=O)c4cc(N5CCN(C)CC5)ncc4Cl)ccc2CC3)cc1 | 38 | 
0.1 |  | 0.6 |  |  | NC(=O)c1nn(-c2ccc(F)cc2)c2c1CCc1ccc(NC(=O)c3cc(N4CCC(O)CC4)ncc3Cl)cc1-2 | 15 | 
6 |  | 1.1 |  |  | COC(=O)Cn1cc(CN2CCN(c3cc(C(=O)Nc4ccc5c(c4)-c4c(c(C(N)=O)nn4-c4ccc(F)cc4)CC5)c(Cl)cn3)CC2)cn1 | 54 | 24
4 | 0.05 | 6.6 | < 4 |  | COCCOCCCn1cc(CN2CCN(c3cc(C(=O)Nc4ccc5c(c4)-c4c(c(C(N)=O)nn4-c4ccc(F)cc4)CC5)c(Cl)cn3)CC2)cn1 | 21 | 69
0.6 |  | 1.9 |  |  | COCCN1CCN(c2cc(C(=O)Nc3ccc4c(c3)-c3c(c(C(N)=O)nn3-c3ccc(F)cc3)CC4)c(Cl)cn2)CC1 | 8 | 
1 |  | 2.2 |  |  | CN1CCN(c2cc(C(=O)Nc3ccc4c(c3)-c3c(c(C(N)=O)nn3-c3ccc(Cl)c(O)c3)CC4)c(Cl)cn2)CC1 |  | 
2 |  | 4.8 |  |  | CN1CCN(c2cc(C(=O)Nc3ccc4c(c3)-c3c(c(C(N)=O)nn3-c3cccc(F)c3)CC4)c(Cl)cn2)CC1 | 14 | 
4 | 0.05 | 2.8 | > 4 |  | COCCCn1cc(CN2CCN(c3cc(C(=O)Nc4ccc5c(c4)-c4c(c(C(N)=O)nn4-c4ccc(F)cc4)CC5)c(Cl)cn3)CC2)cn1 | 16 | 76
3 |  | 1.9 |  | 0.133 | NC(=O)c1nn(-c2ccc(F)cc2)c2c1CCc1ccc(NC(=O)c3cc(N4CCN(Cc5cn[nH]c5)CC4)ncc3Cl)cc1-2 | 16 | 78
3 |  | 1.6 |  |  | CN1CCN(c2cc(C(=O)Nc3ccc4c(c3)-c3c(c(C(N)=O)nn3-c3ccc(F)cc3)CC4)c(Cl)cn2)CC1 | 39 | 
 | 2 | 0.5 |  |  | NC(=O)c1nn(-c2ccc(F)cc2)c2c1CCc1ccc(NC(=O)c3cc(N4CCN(Cc5cnn(CC(=O)O)c5)CC4)ncc3Cl)cc1-2 | 221 | 29
0.3 |  | 3.9 |  |  | Cn1cc(CN2CCN(c3cc(C(=O)Nc4ccc5c(c4)-c4c(c(C(N)=O)nn4-c4ccc(F)cc4)CC5)c(Cl)cn3)CC2C(=O)O)cn1 (stereo unspecified) | 432 | 

T1/2 [1] [h] | half-life ([2]; liver microsomes) [h] | IC50 [4] [nM] | T1/2 [5] [h] | half-life ([2]; microsomes) [h] | Structure (SMILES) | IC50 (PBMC) [nM] | inhibition (INH) [3] [%]
6 |  | 3.5 |  |  | C[C@H]1CN(c2cc(C(=O)Nc3ccc4c(c3)-c3c(c(C(N)=O)nn3-c3ccc(F)cc3)CC4)c(Cl)cn2)CCN1Cc1cnn(C)c1 | 9 | 
5 | 0.05 | 5 | > 4 |  | CCOC(=O)Cn1cc(CN2CCN(c3cc(C(=O)Nc4ccc5c(c4)-c4c(c(C(N)=O)nn4-c4cccc(F)c4)CC5)c(Cl)cn3)CC2)cn1 | 9 | 78
1 |  | 3.5 |  |  | CN1CCN(c2cc(C(=O)Nc3ccc4c(c3)-c3c(c(C(N)=O)nn3-c3ccc(O)cc3)CC4)c(Cl)cn2)CC1 | 75 | 
5 |  | 2 |  |  | CC(C)NC(=O)Cn1cc(CN2CCN(c3cc(C(=O)Nc4ccc5c(c4)-c4c(c(C(N)=O)nn4-c4ccc(F)cc4)CC5)c(Cl)cn3)CC2)cn1 | 36 | 94
1 |  | 2.8 |  |  | CN1CCN(c2cc(C(=O)Nc3ccc4c(c3)-c3c(c(C(N)=O)nn3-c3ccc(O)c(Cl)c3)CC4)c(Cl)cn2)CC1 | 46 | 
4 | 0.05 | 2.5 | 4 |  | CSCCNC(=O)Cn1cc(CN2CCN(c3cc(C(=O)Nc4ccc5c(c4)-c4c(c(C(N)=O)nn4-c4ccc(F)cc4)CC5)c(Cl)cn3)CC2)cn1 | 10 | 98
 |  | 6.1 |  |  | COc1ccc(-n2nc(C(N)=O)c3c2-c2cc(NC(=O)c4cc(N5CCN(C)CC5)ncc4Cl)ccc2CC3)cc1 | 33 | 
6 | 0.217 | 1.4 | > 4 |  | CNC(=O)Cn1cc(CN2CCN(c3cc(C(=O)Nc4ccc5c(c4)-c4c(c(C(N)=O)nn4-c4ccc(F)cc4)CC5)c(Cl)cn3)CC2)cn1 | 15 | 57
1 |  | 1.2 |  |  | CN1CCN(c2cc(C(=O)Nc3ccc4c(c3)-c3c(c(C(N)=O)nn3-c3cccc(O)c3)CC4)c(Cl)cn2)CC1 | 89 | 
0.1 |  | 0.6 |  |  | COCCNc1cc(C(=O)Nc2ccc3c(c2)-c2c(c(C(N)=O)nn2-c2ccc(F)cc2)CC3)c(Cl)cn1 | 134 | 
6 |  | 3.3 |  | 0.6 | CN(C)CCCNC(=O)Cn1cc(CN2CCN(c3cc(C(=O)Nc4ccc5c(c4)-c4c(c(C(N)=O)nn4-c4ccc(F)cc4)CC5)c(Cl)cn3)CC2)cn1 | 26 | 34
4.2 |  | 0.5 |  |  | Cn1cc(CN2CCN(c3cc(C(=O)Nc4ccc5c(c4)-c4c(c(C(N)=O)nn4-c4ccc(F)cc4)CC5)c(Cl)cn3)C(C(=O)O)C2)cn1 (stereo unspecified) | 529 | 
4 |  | 1.3 | > 4 |  | COCCOC(=O)Cn1cc(CN2CCN(c3cc(C(=O)Nc4ccc5c(c4)-c4c(c(C(N)=O)nn4-c4ccc(F)cc4)CC5)c(Cl)cn3)CC2)cn1 | 9 | 66
> 8 |  | 4.2 |  |  | CCn1cc(CN2CCN(c3cc(C(=O)Nc4ccc5c(c4)-c4c(c(C(N)=O)nn4-c4ccc(F)cc4)CC5)c(Cl)cn3)CC2)cn1 | 102 | 
4 |  | 10.2 | > 4 |  | NC(=O)c1nn(-c2ccc(F)cc2)c2c1CCc1ccc(NC(=O)c3cc(N4CCN(Cc5cnn(CC(=O)N(CCO)CCO)c5)CC4)ncc3Cl)cc1-2 | 474 | -1
3 |  |  |  | 0.233 | Cn1cc(CN2CCN(c3cc(C(=O)Nc4ccc5c(c4)-c4c(c(C(N)=O)nn4-c4cccc(F)c4)CC5)c(Cl)cn3)CC2)cn1 | 14 | 83
